In the library only some 0.58% were active in any assay of this set; here they are far more common.
TRPN1 ag = zebrafish TRPN1 channel agonists, primary screen, cell-based, HEK293, calcium fluorescence | 220,000 tested, 0.18% active | transient receptor potential cation channel N1 (TRPN1/NompC), Danio rerio | HEK293 zebrafish TRPN1-YFP, Fluo-8 calcium fluorescence; 100% = response to 87 µM carbachol | activation, % at 3 µM;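 active means activation above its plate's cutoff, the mean activation of test wells on that plate plus 3 SD, cut at about 19% in these data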;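 further: 0% = DMSO alone and 100% = 87 µM carbachol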
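Assay system: Zebrafish TRPN1-YFP in HEK293 cells | Incubation: Dye loading 1 h at 37 °C, then 30 min room temperature | Measured by: Kinetic Fluo-8 fluorescence, ex 470-495, em 515-575 nm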
OXTR agonist = human OXTR agonists, primary screen, fluorescence, CHO-OTR cells, Fluo-8 calcium; activation, % at 3 µM; Oxytocin receptor (Homo sapiens), P30559; AID 2435, 2010; Fluo-8 calcium fluorescence; normalized: DMSO 0%, oxytocin 100%; 320,000 tested, 0.32% active;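 active means activation above the mean of all tested compounds plus 3 SD, cutoff set per screening run, cut at about 20% in these data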;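 further: peak over basal fluorescence ratio from a 100 s FLIPR kinetic read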
OXTR potentiator = human OXTR potentiators, primary screen, fluorescence, CHO-OTR cells, Fluo-8 calcium; Oxytocin receptor (Homo sapiens), P30559; Fluo-8 calcium fluorescence, potentiator mode; 0% = oxytocin EC15, 100% = EC100; activation, % at 3 µM; 320,000 tested, 0.061% active; AID 2445, 2010;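 active means activation above that plate's cutoff, the mean activation of tested compounds plus 3 SD, cut at about 6.6% in these data, passing the limit was not always enough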;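 further: 100% uses oxytocin at 75 nM as the full agonist control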
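Replication – single well per compound, singlicate · Assay system – CHO cell line stably expressing human OTR · Timing – 6 min pre-incubation, 100 s read · Measure – normalized max/min fluorescence ratio, % activation · Doses – 3.0 µM, one dose · Detection – Fluo-8 calcium dye fluorescence · Probe or stimulus – oxytocin near EC15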
V1R ag counter = agonists of human V1a receptor, primary screen, counter-screen for OXTR agonist project, fluorescence, CHO-V1R cells; Vasopressin V1a receptor (Homo sapiens), P37288; Fluo-8 calcium fluorescence, agonist mode; 0% DMSO, 100% 3 nM vasopressin; activation, % at 3 µM; 320,000 tested, 0.25% active; AID 2797, 2010;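 active means activation above the mean activation of all tested compounds plus 3 SD, per screening run, cut at about 20% in these data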;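 further: signal is peak over basal fluorescence ratio across a 100 second FLIPR read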
TRPML3 ag = human TRPML3 channel agonists, primary screen, cell-based, HEK293 TRPML3-YFP, Fluo-8 calcium fluorescence, 3 µM. Mucolipin-3 (Homo sapiens), Q8TDD5. 100% = the carbachol control signal. activation, % at 3 µM. 220,000 tested, 0.29% active. AID 1448, 2008;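 active means activation above its plate's cutoff, the mean activation of the plate's test wells plus 3 SD, cut at about 12% in these data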;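 further: 0% = DMSO only wells and 100% = carbachol wells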
Target sequence (Q8TDD5 whole entry, looked up): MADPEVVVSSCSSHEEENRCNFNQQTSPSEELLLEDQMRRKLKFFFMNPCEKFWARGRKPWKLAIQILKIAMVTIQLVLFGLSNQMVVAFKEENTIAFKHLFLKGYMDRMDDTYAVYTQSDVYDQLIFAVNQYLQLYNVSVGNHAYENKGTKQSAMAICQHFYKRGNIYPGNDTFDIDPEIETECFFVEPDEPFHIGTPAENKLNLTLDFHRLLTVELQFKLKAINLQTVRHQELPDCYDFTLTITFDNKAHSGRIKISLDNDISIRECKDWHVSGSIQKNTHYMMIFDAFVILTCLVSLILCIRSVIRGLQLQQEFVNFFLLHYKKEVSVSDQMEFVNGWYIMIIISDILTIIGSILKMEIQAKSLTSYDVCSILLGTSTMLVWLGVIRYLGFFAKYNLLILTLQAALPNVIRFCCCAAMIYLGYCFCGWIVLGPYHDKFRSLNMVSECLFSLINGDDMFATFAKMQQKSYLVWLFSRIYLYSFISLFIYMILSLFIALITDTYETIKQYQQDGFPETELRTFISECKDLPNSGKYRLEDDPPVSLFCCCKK
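Test system: TRPML3-YFP stable HEK293 cells. Doses: single point at 3 µM. Incubation: dye loading 1 h 37 °C then 30 min ambient, 125 s read. Signal: Fluo-8 calcium dye fluorescence, ex 470-495, em 515-575 nm. Measure: percent activation from peak-to-basal fluorescence ratio, scaled between DMSO and carbachol.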
Starred values were filed as active, the others as inactive; . = no result given.

SMILES	TRPN1 ag	OXTR agonist	OXTR potentiator	V1R ag counter	TRPML3 ag
CCOC(=O)/C(=C/C=C1\Sc2ccccc2N1CC)C(C)=O	51.1*	46.0*	-17.1	49.3*	22.6*
O=C(/C=C/c1ccc(N2CCC(c3ccccc3)=N2)cc1)c1ccccc1	14.2	74.9*	-14.7	107.8*	4.3
Cc1sc2nc(CN3CCOCC3)nc(NS(=O)(=O)c3cc(Cl)ccc3Cl)c2c1C	.	1.2	-10.2	2.2	.
CCN(CC)c1ccc(/C=C2\C(=O)c3ccc(C(=O)O)cc3C2=O)cc1	68.7*	160.8*	-12.3	65.6*	23.5*
CC1=Nc2ccccc2/C1=C/c1sc(=S)n(-c2cccc(C(=O)O)c2)c1O	19.8*	.	.	.	17.6*
N=c1c2c(-c3ccccc3)c(-c3ccccc3)n(Cc3ccco3)c2ncn1Cc1ccco1	3.3	36.3*	-30.1	36.5*	2.1
CC(=O)C[C@H](O)CC(=O)[C@H]1OC(=O)CC/C=C\Cc2ccccc21	.	-0.3	-5.1	-0.4	.
Cc1ccc(NC(=O)COC(=O)C2CCN(c3ccc(C(F)(F)F)cn3)CC2)cc1	.	-1.9	-7.8	0.1	.
O=C(NCC(c1ccco1)N1CCCCC1)c1ccc(S(=O)(=O)Nc2ccccc2)cc1 (stereo unspecified)	.	5.6	-5.8	4.6	.
N#Cc1c(Cl)nsc1NC(=O)c1ccccc1	30.0*	16.2	-15.0	11.8	21.3*
CCN(CC)c1ccc(C(=O)O)cc1	-0.2	0.4	-8.7	0.9	0.1
COc1ccc(C(=O)NC(=O)CSc2nc3nc(C)cc(C)n3n2)cc1	.	0.5	-4.4	0.9	.
CC(C)=C(C#N)c1nc2ccccc2s1	17.2	36.5*	-6.4	39.8*	8.3
Cc1ccc(/C=N/NC(=O)c2nnn(-c3nonc3N)c2-c2cccs2)cc1	.	56.4*	-9.8	42.4*	.
CC(OC(=O)CCCN=C1NS(=O)(=O)c2ccccc21)C(=O)c1ccccc1 (stereo unspecified)	.	35.5*	-20.1	33.6*	.
Cc1ccc(N2C(=O)c3ccc(C(=O)N4CCN(Cc5ccccc5)CC4)cc3C2=O)cc1	9.1	30.2*	-9.6	39.9*	3.4
Cc1ccc(NS(=O)(=O)c2ccc(C(=O)NC3CCN(Cc4ccccc4)CC3)cc2)cc1	.	21.5*	-10.1	20.8*	.
CCOC(=O)C1CCN(C(=O)c2cc(COc3ccc(OC)c4ccccc34)on2)CC1	.	0.4	-8.3	1.0	.
COc1c(-c2ccccc2)oc2c(ccc3occc32)c1=O	.	-2.1	1.7	-1.1	.
Cc1ccccc1N(CC(=O)NC1CCCCC1)C(=O)CNC(=O)c1cccs1	.	0.9	-8.4	1.8	.
Cn1cccc1C(=O)N/N=C/c1c(Cl)cccc1Cl	.	-1.7	0.4	-0.1	.
Cc1cc(=O)c2cccc(Br)c2[nH]1	0.9	1.4	-6.2	1.0	1.0
COc1ccccc1NS(=O)(=O)c1cc(NC(=O)CCNC(C)=O)ccc1N1CCCCC1	.	1.5	-3.8	0.2	.
CN(C)c1ccc(/C=C(\C#N)C(=O)c2ccccc2)cc1	58.2*	80.0*	-24.2	53.3*	38.2*
CCN(CC)C(=O)c1nc[nH]c1C(=O)N1CCc2ccccc2C1	.	0.2	-4.7	0.1	.
SMILES	TRPN1 ag	OXTR agonist	OXTR potentiator	V1R ag counter	TRPML3 ag
CCCCC(=O)NC(=S)NNC(=O)CCc1ccccc1	4.4	0.6	-1.2	0.2	1.4
O=C(O)c1ccc(N/N=C/C=C/c2ccc([N+](=O)[O-])o2)cc1	.	29.3*	-7.8	41.1*	.
N#Cc1ccc(NC(=O)Nc2ccc(Cl)cc2)cc1	22.0*	15.7	-23.8	8.4	15.2*
O=C(NNC(=S)NC(=O)C12CC3CC(CC(C3)C1)C2)c1ccncc1	84.9*	61.1*	-14.2	70.7*	54.1*
COc1ccc(C(=O)NNC(=S)NC(=O)c2ccc(F)cc2)cc1Br	.	68.0*	-24.1	75.6*	.
CC(=O)Nc1cccc(-n2nnc(SCC(=O)c3ccccc3)n2)c1	1.6	1.6	-1.1	0.1	-0.4
CCn1ncc(C2=NOC(C(=O)Nc3cnn(C45CC6CC(CC(C6)C4)C5)c3)C2)c1C (stereo unspecified)	13.1	35.5*	-8.8	25.2*	8.0
CCOC(=O)C1CCCN(C2=NC(=O)/C(=C/c3ccc(N(C)C)cc3)S2)C1 (stereo unspecified)	.	35.4*	-23.4	34.2*	.
CCCC(C(=O)Nc1ccc(S(=O)(=O)N2CCOCC2)cc1)c1ccccc1 (stereo unspecified)	.	28.1*	-15.9	20.5*	.
COc1cccc(C(=O)Cn2c(Br)nc3c2c(=O)n(C)c(=O)n3C)c1	-0.5	2.3	-3.3	2.6	0.3
Cc1cccc(C)c1NC(=O)NC1(C(=O)NCc2ccncc2)CCCCC1	.	1.4	1.9	0.2	.
COc1ccc(NS(=O)(=O)c2cccc(C(=O)N/N=C/c3cn(-c4ccccc4)nc3-c3ccccc3)c2)cc1	0.3	-0.8	-1.4	-0.7	0.3
Cc1ccc(N2C(=O)c3ccc(C(=O)N4CCN(c5ccc(C)c(C)c5)CC4)cc3C2=O)cc1	-1.4	0.3	-3.0	0.2	0.6
COc1cc(OC)c(/C=N/NC(=O)c2ccncc2)c(OC)c1	.	-0.1	4.2	-0.1	.
C#CCN1C(=O)S/C(=C/C=C/c2ccc(N(C)C)cc2)C1=O	10.0	35.3*	-11.6	23.6*	4.1
Cc1cc(C)nc(NS(=O)(=O)c2ccc(NC(=O)C3(c4ccc([N+](=O)[O-])cc4)CCCC3)cc2)n1	16.2	21.9*	-7.1	21.6*	7.0
O=C(NC1(Cc2ccccc2)CCN(CCCc2ccccc2)C1=O)c1ccccc1 (stereo unspecified)	.	-1.7	-3.9	2.8	.
COc1ccccc1C(=O)NNC(=S)NC(=O)c1sc2ccccc2c1Cl	0.9	49.0*	-12.0	34.3*	1.5
N#C/C(=C/c1ccc(N2CCCCC2)o1)C(=O)Nc1ccc(Cl)cc1	28.2*	197.2*	-10.4	225.3*	38.8*
O=C(CC1CCCCC1)NCCS(=O)(=O)N1CCN(c2ccccc2)CC1	.	-1.9	1.4	-0.9	.
CC1CCN(S(=O)(=O)c2cc(Cl)ccc2Br)CC1	-1.9	-1.5	0.8	-1.2	0.2
CCOC(=O)C1=NN(C(=O)c2cccc(Br)c2)C(O)(C(C)(C)C)C1 (stereo unspecified)	17.8	20.4*	-15.0	12.4	2.0
CCC(=O)c1ccc(OC(=O)c2ccc(Br)o2)cc1	-0.1	34.7*	-21.4	44.2*	0.0
